Data: paper PMC6128401 (Molecular pharmaceutics, 2017)

Columns and labels:
[1] = molecular target: T1, A431-CCK2R cell line expressing the human CCK2R (Homo sapiens, UniProt P32239); experiment: Cell uptake; type: cell-based; conditions: A431-CCK2R cells, 2 h incubation, 0.4 nM
T1 sequence (P32239 1-447): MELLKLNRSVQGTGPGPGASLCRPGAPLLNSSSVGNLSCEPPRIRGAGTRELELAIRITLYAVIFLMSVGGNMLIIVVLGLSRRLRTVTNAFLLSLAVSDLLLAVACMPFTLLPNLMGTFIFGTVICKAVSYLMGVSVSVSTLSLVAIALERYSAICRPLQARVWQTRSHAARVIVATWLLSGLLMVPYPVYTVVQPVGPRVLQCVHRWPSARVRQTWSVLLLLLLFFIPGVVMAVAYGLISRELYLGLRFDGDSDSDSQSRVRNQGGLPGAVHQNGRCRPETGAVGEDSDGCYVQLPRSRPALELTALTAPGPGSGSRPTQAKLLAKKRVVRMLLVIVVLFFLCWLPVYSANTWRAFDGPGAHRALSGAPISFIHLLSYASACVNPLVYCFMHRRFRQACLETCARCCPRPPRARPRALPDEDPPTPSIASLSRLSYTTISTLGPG
Method in brief: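 A431-CCK2R and A431-mock cells were cultured in DMEM with 10% FBS, penicillin/streptomycin/L-glutamine at 37°C, 5% CO₂. They were seeded at 1.0×10⁶ cells/well and grown 48 h to confluency. Peptides were labelled with ¹⁷⁷LuCl₃ (~50 GBq/µmol) in ascorbate buffer pH 5 with gentisic acid and L-Met, 80°C. Triplicate wells received ~100,000 cpm (0.4 nM) for 2 h. The internalized fraction was gamma-counted as % of total added.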

[2] = Chemical stability in phosphate buffered saline; type: physicochemical; conditions: PBS at RT, up to/after 4 h incubation
Method in brief: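 ¹⁷⁷Lu-labelled peptide (120 pmol/mL) was kept in phosphate buffered saline at room temperature. Aliquots were taken at intervals up to […] and analysed by HPLC for percentage intact radiopeptide relative to post-labelling radiochemical purity.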

[3] = Stability against enzymatic degradation in human serum; type: in vitro ADME
Method in brief: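 The ¹⁷⁷Lu-labelled peptide was incubated in human serum at 37°C and sampled at time points up to 24 h. Proteins were precipitated with acetonitrile (1:1.5) and centrifuged; supernatant was diluted 1:1 with water before HPLC for intact radiopeptide. Half-life came from first-order exponential decay fitting.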

[4] = type: physicochemical
Method in brief: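 Labelling used ~2 GBq ¹⁷⁷LuCl₃ in 1 mL dilute HCl, heated at 80°C for 15-25 min. Kits were stored up to 6 months; labelled product was held up to 48 h at room temperature or −20°C. Radiochemical purity was measured by RP-HPLC.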

A431-CCK2R xenografts [5] = experiment: Biodistribution: uptake in receptor-positive tumour xenograft; type: in vivo, BALB/c nude mice; conditions: 30 min p.i.
Method in brief: (§1)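 Female and male BALB/c nude mice, 5-6 weeks old, carried A431-CCK2R and A431-mock xenografts in opposite flanks (2×10⁶ cells each). Tumours grew for ~14 days to ~0.2 g. Kit-prepared ¹⁷⁷Lu-peptide, 1 MBq (20 pmol; 50 GBq/µmol), was injected into the tail vein. Groups of five were killed at 30 min, 4 h, 1 d, 2 d, 3 d and 7 d; dissected tissues were gamma-counted and expressed as % IA/g.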

[6] = Biodistribution: uptake in normal organs and tissues; type: in vivo, BALB/c nude mice; conditions: 30 min p.i.
Method in brief: as §1

A431-CCK2R xenografts [7] = experiment: Experimental radionuclide therapy, receptor-positive tumour growth; type: in vivo, BALB/c nude mice; conditions: for mean SGR A431-CCK2R: single i.v. treatment; for TVDT increase by a factor in comparison to the control group: A431-CCK2R tumours
A431-mock xenografts = experiment: Experimental radionuclide therapy, receptor-negative tumour growth; type: in vivo, BALB/c nude mice; conditions: for mean SGR A431-mock: single i.v. treatment
[8] = Medullary toxicity: white blood cell and platelet counts; type: in vivo, BALB/c nude mice
Method in brief: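 Double-xenografted nude mice were dosed as in the therapy study (saline, 15 or 30 MBq i.v.), n=5. Weekly, 0.1 mL venous blood was drawn from the superficial temporal vein by lancet, up to eight samples per animal. White blood cells and platelets were counted on an automatic haematology analyser. Counts were expressed relative to basal values (week −2 = inoculation; week 0 = treatment).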

[9] = Renal toxicity: creatinine and urea in serum; type: in vivo, BALB/c nude mice
Method in brief: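 The same treated double-xenografted nude mice (saline, 15 or 30 MBq i.v.; n=5) gave weekly venous blood samples. Serum creatinine and urea were measured with specific kits on a semiautomatic biochemical analyser. Values were compared between treated and control groups over weeks from cell inoculation (week −2) onward.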

[10] = 15 MBq, one week after treatment
[11] = 15 MBq group, week 0 (week of treatment)
[12] = 15 MBq group, week -2 (cell inoculation)
[13] = 30 MBq group, week 0 (week of treatment)
[14] = 30 MBq group, week -2 (cell inoculation)

## CCCC[C@H](NC(=O)[C@H](Cc1c[nH]c2ccccc12)NC(=O)[C@H]1CCCCNC(=O)[C@H](NC(=O)CN2CCN(CC(=O)O)CCN(CC(=O)O)CCN(CC(=O)O)CC2)CCC(=O)N[C@@H](C)C(=O)N[C@@H](Cc2ccc(O)cc2)C(=O)N1)C(=O)N[C@@H](CC(=O)O)C(=O)N[C@@H](Cc1ccccc1)C(N)=O [^177Lu-DOTA-cyclo-MG2, metal not drawn]
[1]
  internalized radioligand fraction (% of total): 16.1±1.9%
[2]
  RCP during incubation in PBS: above 98%
[3]
  half-life: 17.8 h
[4]; kit storage up to 6 months, n=4
  mean RCP for the different time points after storage of the kits: 97.8±1.3%
[4]; kit-prepared, directly after preparation
  RCP after preparation: 97.8±1.3%
[4]; stored at RT
  RCP at 24 h after preparation: 96.3±1.4%
A431-CCK2R xenografts [5]
  maximal tumour uptake: 5.99 % IA/g
[6]
  kidney uptake, maximal value: 2.64 % IA/g
A431-CCK2R xenografts [7]; 15 MBq group (0.6 nmol)
  mean SGR A431-CCK2R: 0.048±0.011
A431-CCK2R xenografts [7]; 30 MBq group (1.2 nmol)
  mean SGR A431-CCK2R: 0.033±0.002
A431-CCK2R xenografts [7]; high activity group (30 MBq)
  TVDT increase by a factor in comparison to the control group: 2.5
A431-CCK2R xenografts [7]; low activity group (15 MBq)
  TVDT increase by a factor in comparison to the control group: 1.7
A431-mock xenografts; 15 MBq group (0.6 nmol)
  mean SGR A431-mock: 0.068±0.005
A431-mock xenografts; 30 MBq group (1.2 nmol)
  mean SGR A431-mock: 0.042±0.004
A431-mock xenografts; A431-mock tumours, high activity group (30 MBq)
  TVDT increase by a factor in comparison to the control group: 1.8
[8]; [10]
  reduction in PLT counts compared to the basal value: 51.2-52.8%
  reduction in WBC counts compared to the basal value: 37.8-40.8%
[8]; 15 MBq, week 1 after treatment, reference 558-1,454
  PLT value: 531±45 ×10^9/L
[8]; 30 MBq, after treatment
  decline of PLT value compared to the basal value: 44.8-58.0%
[8]; 30 MBq, week 1 after treatment
  reduction of WBC value compared to the basal value: 67.2-70.9%
[8]; 30 MBq, week 1 and 2 after treatment, reference 3.11-13.04
  WBC value below the lower reference limit: 2.17-2.94 ×10^9/L
[8]; 30 MBq, week 2 and 3 after treatment
  PLT value below the reference values: 524-549 ×10^9/L
[9]; [11]
  Creatinine (reference value 0.1-0.5): 0.3 ± 0.1 mg/dL
  Urea (reference value 17-38): 25 ± 7 mmol/L
[9]; 15 MBq group, week 1
  Creatinine (reference value 0.1-0.5): 0.2 ± 0.1 mg/dL
  Urea (reference value 17-38): 27 ± 6 mmol/L
[9]; 15 MBq group, week 2
  Creatinine (reference value 0.1-0.5): 0.3 ± 0.2 mg/dL
  Urea (reference value 17-38): 34 ± 3 mmol/L
[9]; 15 MBq group, week 3
  Creatinine (reference value 0.1-0.5): 0.2 ± 0.1 mg/dL
  Urea (reference value 17-38): 34 ± 5 mmol/L
[9]; 15 MBq group, week 4
  Creatinine (reference value 0.1-0.5): 0.5 ± 0.2 mg/dL
[9]; 15 MBq group, week 5
  Creatinine (reference value 0.1-0.5): 0.7 mg/dL
[9]; 15 MBq group, week -1
  Creatinine (reference value 0.1-0.5): 0.2 ± 0.1 mg/dL
  Urea (reference value 17-38): 32 ± 2 mmol/L
[9]; [12]
  Creatinine (reference value 0.1-0.5): 0.1 ± 0.02 mg/dL
  Urea (reference value 17-38): 30 ± 4 mmol/L
[9]; 15 MBq, beginning from week 4 after treatment
  urea above the upper limit of the reference value: 40 to 44 mmol/L
[9]; [13]
  Creatinine (reference value 0.1-0.5): 0.2 ± 0.1 mg/dL
  Urea (reference value 17-38): 27 ± 2 mmol/L
[9]; 30 MBq group, week 1
  Creatinine (reference value 0.1-0.5): 0.2 ± 0.1 mg/dL
  Urea (reference value 17-38): 37 ± 3 mmol/L
[9]; 30 MBq group, week 2
  Creatinine (reference value 0.1-0.5): 0.3 ± 0.2 mg/dL
[9]; 30 MBq group, week -1
  Creatinine (reference value 0.1-0.5): 0.3 ± 0.2 mg/dL
  Urea (reference value 17-38): 29 ± 4 mmol/L
[9]; [14]
  Creatinine (reference value 0.1-0.5): 0.2 ± 0.1 mg/dL
  Urea (reference value 17-38): 26 ± 3 mmol/L
[9]; 30 MBq, beginning from week 2 after treatment
  urea levels above the reference limit: 39 to 63 mmol/L
[9]; 30 MBq, beginning from week 3 after treatment
  creatinine levels above the reference limit: 0.6 to 0.8 mg/dL
